Screening results (PubChem BioAssay)
T cruzi growth-1 – T. cruzi proliferation inhibition; inhibition, % at 8.34 µM; AID 624255; hit rate 5.9% among 77,000; T. cruzi beta-gal in NIH3T3, GalScreen luminescence, 90 h;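 active = mean inhibition above about 93%, with at least 55% of replicates each passing it, limit read from the data, passing the limit was not always enough; inconclusive = only one of those two conditions holds; inactive = neither condition holds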
IDH1 R132H inh – blocks human IDH1 R132H reductase activity | inhibition, % at 10 µM | hit rate 0.18% among 70,000 | diaphorase/resazurin fluorescence, 60 min | O75874; in the data active = inhibition above about 34%; inconclusive = no clear call, values can overlap the other calls; inactive = below about 11%;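 also: 0% = DMSO and 100% = no enzyme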
Target sequence (O75874 whole entry R132H): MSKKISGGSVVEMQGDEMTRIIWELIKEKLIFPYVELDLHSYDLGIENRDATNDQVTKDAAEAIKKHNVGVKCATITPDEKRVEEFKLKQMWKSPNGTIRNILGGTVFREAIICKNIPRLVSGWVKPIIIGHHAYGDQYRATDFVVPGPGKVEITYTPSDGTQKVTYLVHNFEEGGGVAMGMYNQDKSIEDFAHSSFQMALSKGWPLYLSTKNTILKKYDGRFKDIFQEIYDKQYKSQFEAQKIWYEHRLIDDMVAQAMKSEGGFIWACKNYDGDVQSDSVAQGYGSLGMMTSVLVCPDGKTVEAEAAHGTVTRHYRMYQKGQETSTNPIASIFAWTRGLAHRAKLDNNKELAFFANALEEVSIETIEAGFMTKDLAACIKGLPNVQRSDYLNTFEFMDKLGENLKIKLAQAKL
KDM4C inh – blocks human GASC-1 (KDM4C) demethylase activity; Q9H3R0; GST-KDM4C 2-372, H3K9me3 peptide, LANCE TR-FRET; inhibition, % at 12.5 µM; hit rate 0.15% among 96,000; AID 720574;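 active = mean replicate inhibition above about 25%, with at least 55% of replicates also reaching it, limit read from the data, passing the limit was not always enough; inconclusive = only one of those two conditions met; inactive = neither condition met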
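Compound: one test concentration per compound; Material: GST-GASC-1 enzyme fragment 2-372; Amount: GASC-1 enzyme at 10 nM final in reaction; Also added: H3K9me3 peptide substrate, Fe(II), 2-oxoglutarate; Technique: LANCE TR-FRET; Times: 30 min demethylation and 1 h detection at room temperature.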
Pf Dd2 inh – inhibitors of Plasmodium falciparum Dd2 growth; P. falciparum Dd2 growth, SYBR Green, 72 h; hits give low values; activity change, % at 10 µM; hit rate 2.3% among 94,000; AID 1159554; in the data active = activity change below about -80%; inconclusive = no clear call, values can overlap the other calls
T cruzi growth-2 – inhibitors of T. cruzi proliferation | shares compounds with T cruzi growth-1 | T. cruzi beta-gal in NIH3T3, GalScreen luminescence, 90 h | inhibition, % at 8.35 µM | hit rate 72% among 5,600 | AID 651739;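 active = mean replicate inhibition above about 95% and at least 55% of replicates individually reaching it, limit read from the data; inconclusive = only one of the two criteria is met; inactive = neither criterion is met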
T cruzi growth-3 – inhibitors of T. cruzi proliferation | shares compounds with T cruzi growth-1 | T. cruzi beta-gal in NIH3T3, GalScreen luminescence, 90 h | inhibition, % at 2.09 µM | hit rate 21% among 5,600;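 active = mean inhibition above about 95%, with at least 55% of replicates also reaching it, limit read from the data; inconclusive = meets just one of the two conditions; inactive = meets neither condition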;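 also: plate controls were neutral control median for no effect and positive control median for full effect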
3T3 cytotox – kills mouse NIH/3T3 fibroblasts; shares compounds with T cruzi growth-1; NIH/3T3 viability, CellTiter-Glo ATP luminescence, 90 h; cytotoxicity (signal decrease), % at 8.35 µM; hit rate 14% among 5,600; AID 651742;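 active = mean signal decrease across replicates above about 35% based on untreated-well scatter, with enough replicates individually passing, limit read from the data; inconclusive = no rule stated though some were filed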;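 also: 0% = median of neutral control wells and 100% = median of positive control wells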
NIH3T3 tox 2 – cytotoxicity in mouse NIH/3T3 fibroblasts; inhibition, % at 24.9 µM; hit rate 56% among 5,600; shares compounds with T cruzi growth-1; NIH/3T3 viability, CellTiter-Glo ATP luminescence, 90 h;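 active = mean loss of cell viability signal at or above a set limit, and enough replicates individually reaching it; inconclusive = meets only the mean limit or only the replicate share; inactive = meets neither condition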;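 also: 0% = median of neutral control wells and 100% = median of positive control wells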
* marks the source's active call; other numbers are inactive results; u = inconclusive; x = no result shown. Shown are actives, neighbours in structure and some others; about 5.8% of the full set was active somewhere.

SMILES | T cruzi growth-1 | IDH1 R132H inh | KDM4C inh | Pf Dd2 inh | T cruzi growth-2 | T cruzi growth-3 | 3T3 cytotox | NIH3T3 tox 2
C[C@@H]1CCCCO[C@H](CN(C)Cc2ccc(C(F)(F)F)cc2)[C@@H](C)CN([C@H](C)CO)C(=O)c2cc(NC(=O)c3ccccc3)ccc2O1 | 93 | x | 0 | -37 | x | x | x | x
COc1ccccc1C#Cc1ccc2c(c1)O[C@H](CN(C)Cc1cccnc1)[C@@H](C)CN([C@@H](C)CO)S2(=O)=O | x | -2 | -2 | -53 | x | x | x | x
C[C@@H]1CN([C@H](C)CO)C(=O)c2cc(NC(=O)Nc3ccc(C(F)(F)F)cc3)ccc2O[C@@H](C)CCCCO[C@@H]1CN(C)Cc1ccc2c(c1)OCO2 | u | x | 1 | -60 | 94 | 120* | u | 102*
COc1ccccc1NC(=O)N1CC[C@@H]2[C@H]1c1cc(C#Cc3ccc(F)cc3)ccc1N(C)[C@@H]2CO | u | x | -1 | -32 | 99* | 111* | 2 | 12
CCN(CC(=O)Nc1cccc(Cl)c1C)S(=O)(=O)c1ccc(C)cc1 | x | -1 | x | x | x | x | x | x
C[C@@H]1CCCCO[C@@H](CN(C)C(=O)C2CCCCC2)[C@H](C)CN([C@@H](C)CO)C(=O)c2cc(NC(=O)Nc3ccc(C(F)(F)F)cc3)ccc2O1 | 121* | 0 | -1 | -6 | 97* | 108* | -9 | 9
CC(C)C(C(=O)OC1CSCC1NC(=O)c1ccccc1)N1C(=O)c2ccccc2C1=O (stereo not given) | x | -2 | x | x | x | x | x | x
O=C(NCc1ccco1)c1ccccc1NC(=O)C1COc2ccccc2O1 (stereo not given) | x | 0 | x | x | x | x | x | x
Cc1cccc(OCC(=O)Nc2ccc(Cl)c(-c3nc4ccccc4o3)c2)c1 | x | 0 | x | x | x | x | x | x
CC(C)CC#Cc1ccc([C@H]2[C@H]3CN(C(=O)Nc4ccccc4)CCCCN3[C@H]2CO)cc1 | 101* | x | 8 | 4 | 98* | 91 | 27 | 83*
OC[C@H]1[C@H](c2ccc(-c3ccccc3)cc2)[C@@H]2CN(Cc3cncnc3)CCCCN12 | 107* | x | -1 | -40 | 103* | 94 | 23 | 34*
C[C@@H]1CN([C@@H](C)CO)S(=O)(=O)c2ccc(C#CC(C)(C)O)cc2O[C@H]1CN(C)Cc1ccncc1 | 100* | 2 | 0 | -39 | 100* | 76 | 12 | 56*
C[C@@H]1CCCCO[C@H](CN(C)Cc2ccc3c(c2)OCO3)[C@H](C)CN([C@@H](C)CO)C(=O)c2cc(N(C)C)ccc2O1 | -5 | -1 | x | -18 | x | x | x | x
C/C=C/c1cnc2c(c1)C(=O)N([C@H](C)CO)C[C@H](C)[C@H](CN(C)Cc1ccccc1F)O2 | x | 0 | -3 | -66 | x | x | x | x
C[C@@H]1CCCCO[C@@H](CN(C)CC2CCCCC2)[C@@H](C)CN([C@@H](C)CO)C(=O)c2cc(NC(=O)Cc3ccccc3)ccc2O1 | 58 | x | -1 | -49 | x | x | x | x
C[C@H]1CCCCO[C@H](CN(C)S(=O)(=O)c2cccs2)[C@@H](C)CN([C@@H](C)CO)C(=O)c2cc(NC(=O)Nc3ccc(C(F)(F)F)cc3)ccc2O1 | 99* | x | -3 | -71 | 105* | 109* | -22 | -2
COC(=O)c1ccc(NC(=O)CN2CCC(C(N)=O)(N3CCCCC3)CC2)cc1 | x | 0 | x | x | x | x | x | x
C[C@H]1CN([C@@H](C)CO)S(=O)(=O)c2ccc(C#Cc3ccccn3)cc2O[C@H]1CN(C)Cc1ccccc1 | 113* | 0 | -2 | -63 | 109* | 76 | 17 | 26
COc1ccc(NC(=O)Nc2cccc3c2O[C@@H](CN(C)Cc2ccc(Cl)c(Cl)c2)[C@@H](C)CN([C@@H](C)CO)C3=O)cc1 | 122* | 4 | -2 | -53 | 99* | 69 | 18 | 51*
O=S(=O)(Cc1ccccc1)N1CCCCN2[C@H](C1)[C@H](c1ccc(-c3ccc(F)cc3)cc1)[C@@H]2CO | 110* | x | 0 | 7 | 101* | 41 | 14 | 105*
O=C(Cc1ccccc1[N+](=O)[O-])Nc1cc(Cl)ccc1Oc1ccccc1 | x | 0 | x | x | x | x | x | x
CCCC#Cc1ccc([C@@H]2[C@H]3CN(S(=O)(=O)Cc4ccccc4)CCCCN3[C@H]2CO)cc1 | 81 | x | -2 | -15 | x | x | x | x
CCCC#Cc1ccc2c(c1)O[C@@H](CN(C)C(=O)c1ccncc1)[C@@H](C)CN([C@H](C)CO)S2(=O)=O | 110* | -5 | -3 | -42 | 97* | 71 | 8 | 37*
CCN1[C@@H]2c3ccc(-c4ccccc4OC)c(=O)n3C[C@@H]2[C@@H](CO)[C@@H]1C(=O)Nc1nccs1 | 87 | x | 1 | 6 | x | x | x | x
C[C@@H]1CCCCO[C@H](CN(C)S(=O)(=O)c2ccc(Cl)cc2)[C@@H](C)CN([C@@H](C)CO)C(=O)c2cc(NC(=O)C3CCCCC3)ccc2O1 | 108* | 2 | 0 | -81* | 112* | u | 7 | -21
O=S(=O)(Cc1ccccc1)N1CCCCN2[C@H](CO)[C@@H](c3ccc(-c4ccc(F)cc4)cc3)[C@H]2C1 | u | x | 0 | 8 | 103* | 66 | 35* | 105*
N#C[C@H]1[C@H](c2ccc(C#Cc3cccc(F)c3)cc2)[C@H](CO)N1C(=O)C1CCCC1 | 105* | x | 0 | -45 | 102* | 77 | 11 | 95*
Cc1ccc(S(=O)(=O)Nc2ccc3c(c2)C(=O)N([C@@H](C)CO)C[C@@H](C)[C@H](CN(C)C(=O)NC2CCCCC2)OCCCC[C@H](C)O3)cc1 | 114* | x | -3 | -51 | 92 | -32 | -20 | -16
COc1ccc(-c2ccc([C@H]3[C@@H](C#N)N(C(=O)NC4CCCCC4)[C@H]3CO)cc2)cc1 | 102* | x | -3 | -49 | 97* | 35 | 34 | 35*
